Results from different studies.
Lines come from different studies, so protocols differ.
Target: Inhibitor of nuclear factor kappa-B kinase subunit beta (IKBKB, Homo sapiens, UniProt O14920)

O=C(Nc1cnn(-c2csc(C(=O)NC3COC3)c2)c1)Nc1c(F)cccc1Cl
remaining activity (enzyme activity; inhibitor; 5 µM): 94.7%

FC(F)(F)Oc1cccc(-c2cnc3ccc(-c4ccncc4)nn23)c1
activity vs control (enzyme activity; inhibitor; radiometric; 5 µM): 84%

COc1cc2ncnc(Nc3ccc(F)c(Cl)c3)c2cc1OCCCN1CCOCC1
remaining signal (cell-free assay; 0.5 µM): 86.5%

O=C(Nc1cnn(-c2csc(C(=O)NC3COC3)c2)c1)Nc1ccccc1Cl
remaining activity (enzyme activity; inhibitor; 5 µM): 95.6%

CC(C)(C)c1nc(-c2cccc(NS(=O)(=O)c3c(F)cccc3F)c2F)c(-c2ccnc(N)n2)s1
remaining activity (enzyme activity; inhibitor; radiometric; 1 µM): 94%

O=C1Nc2ccc(Cl)cc2C1=Cc1cc(Cl)c(O)c(Cl)c1
remaining signal (cell-free assay; 0.5 µM): 93.6%

Oc1cccc(-c2nc(N3CCOCC3)c3oc4ncccc4c3n2)c1
remaining activity (enzyme activity; inhibitor; 10 µM): 74%

CCOCCn1cc(C(=O)Nc2ccc(-n3nc(-c4cccnc4)cc3C(F)(F)F)cn2)ccc1=O
remaining binding (cell-free assay; competition with immobilised ligand; 1 µM): 100%

COc1cc2ncnc(Nc3ccc(Oc4ccccc4)cc3C)c2cc1OC
inhibition (enzyme activity; inhibitor; 1 µM): 1%

Cc1ccc(Nc2nccc(N(C)c3ccc4c(C)n(C)nc4c3)n2)cc1S(N)(=O)=O
inhibition (enzyme activity; inhibitor; 10 µM): 17%

Cn1c2c(c3ccc(Cl)c(Cl)c31)C(C#N)C1(CCNCC1)NC2=O (racemic)
ΔTm (thermal stability; DSF; 10 µM): 0.6 °C

CS(=O)(=O)Nc1cccc(-c2csc(NC(=O)CSc3nc4nccnc4c(=O)n3CCc3ccccc3)n2)c1
inhibition (enzyme activity; inhibitor; 10 µM): 4%

Nc1nc(NC2CCCCC2)sc1C(=O)c1ccccc1
remaining activity (enzyme activity; inhibitor; 10 µM): 70%

Cn1c2c(Cl)c(Cl)ccc2c2cn[nH]c(=O)c21
ΔTm (thermal stability; DSF; 10 µM): -0.1 °C

Cc1cc(NC(=O)c2cccc3cc(-c4cccc5[nH]nc(N)c45)ccc23)ccc1F
activity vs control (enzyme activity; inhibitor; 0.1 µM): 106%

COc1cc(Nc2cnc(C#N)c(O[C@H](C)CN(C)C)n2)ncc1-c1cnn(C)c1
remaining activity (enzyme activity; inhibitor; radiometric; 1 µM): 96%

CN(c1ccnc(CNc2nc(Nc3ccc4c(c3)CC(=O)N4)ncc2C(F)(F)F)n1)S(C)(=O)=O
remaining binding (cell-free assay; competition with immobilised ligand; 1 µM): 78%

CCN(CC)c1ccc(C2=NNC(=O)CC2C)cc1[N+](=O)[O-] (centres unmarked)
remaining activity (enzyme activity; inhibitor; 10 µM): 97%

N#CCCc1ccc2c(c1)-c1[nH]c3ccc([N+](=O)[O-])cc3c1CC(=O)N2
remaining signal (cell-free assay; 0.5 µM): 96.3%

O=C(NCCCC1CCCCC1)c1ccc(CNC(=O)c2cnn(-c3ccccc3)c2C(F)(F)F)cc1
remaining binding (cell-free assay; competition with immobilised ligand; 0.1 µM): 100%

C=CC(=O)Nc1cc(Nc2nccc(Nc3cc(Cl)c(F)cc3C(C)(C)O)n2)c(OC)cc1N1CC[C@@H](N(C)C)C1
inhibition (enzyme activity; inhibitor; 1 µM): -5%

Nc1ncnc2occ(-c3ccc(NC(=O)Nc4cc(C(F)(F)F)ccc4F)cc3)c12
remaining activity (enzyme activity; inhibitor; 20 µM): 0.55%

CC(C)(C)C(=O)c1sc(NC2CCCCC2)nc1N
remaining activity (enzyme activity; inhibitor; 10 µM): 99%

NS(=O)(=O)c1cc(NC(=O)C2(c3ccccc3Cl)CC2)ccc1Oc1cccc(Cl)c1
remaining binding (cell-free assay; competition with immobilised ligand; 1 µM): 70%

O=c1c2ccccc2[nH]c(=S)n1CCN1CCC(=C(c2ccc(F)cc2)c2ccc(F)cc2)CC1
remaining activity (enzyme activity; inhibitor; 0.5 µM): 99.5%

CN(C)C1CCN(CC#Cc2nn(C3CCCC3)c3nc(NCc4ccccc4)ncc23)C1 (centres unmarked)
inhibition (enzyme activity; inhibitor; FRET; 10 µM): 2%

CC(C)(O)[C@H]1CC[C@H](Nc2ccc3ncc(-c4cccc(C(F)(F)F)c4)n3n2)CC1
remaining activity (enzyme activity; inhibitor; 1 µM): 95.4%

CN(c1ncccc1CNc1nc(Nc2ccc3c(c2)CC(=O)N3)ncc1C(F)(F)F)S(C)(=O)=O
inhibition (enzyme activity; inhibitor; 1 µM): 12.7%

CCS(=O)(=O)c1cc2cc(C[C@@](O)(CC(C)(C)c3ccc(F)cc3C(N)=O)C(F)(F)F)[nH]c2cn1
remaining binding (cell-free assay; competition with immobilised ligand; 1 µM): 83%

Cn1c2c(Cl)c(Cl)ccc2c2cc(N)[nH]c(=O)c21
ΔTm (thermal stability; DSF; 10 µM): -0.6 °C

Cc1ccc(NC(=O)c2ccc(C)c(C(F)(F)F)c2)cc1C#Cc1nn(C2CCC(O)CC2)c2ncnc(N)c12 (centres unmarked)
remaining signal (cell-free assay; 10 µM): 33%

Cn1c2c(c3ccc(Cl)c(Cl)c31)C(C#N)C1(CCCC1)NC2=O (centres unmarked)
ΔTm (thermal stability; DSF; 10 µM): -0.7 °C

CCCCNc1ncc2c(-c3ccc(F)cc3)nn(C[C@H]3CC[C@H](N)CC3)c2n1
inhibition (target engagement in cells; inhibitor; chemoproteomics; 20 mM): -14.9%

CNC(=O)c1cc(Oc2ccc(NC(=O)Nc3ccc(Cl)c(C(F)(F)F)c3)cc2)ccn1
inhibition (enzyme activity; inhibitor; 10 µM): -26%

CCCCN(CCCC)C(=O)CN1C[C@@H](c2cc(OC)c3c(c2)OCO3)[C@H](C(=O)O)[C@H]1CC(C)(C)CCC
remaining binding (cell-free assay; competition with immobilised ligand; 1 µM): 100%

Clc1ccc(Nc2nnc(Cc3ccncc3)c3ccccc23)cc1
remaining signal (cell-free assay; 0.5 µM): 85.6%

Cc1ccc(C(=O)NCc2ccsc2)cc1C#Cc1cn(C(C)C)c2ncnc(N)c12
activity vs control (enzyme activity; inhibitor; 1 µM): 108%

C[C@@H]1CN(c2cc(-c3nn(C)c4ccc(OC5(C)CC5)cc34)ncn2)C[C@H](C)O1
remaining binding (cell-free assay; competition with immobilised ligand; 1 µM): 76%

Cn1c2c(c3ccc(Cl)c(Cl)c31)C(C#N)C(C)(C)NC2=O (centres unmarked)
ΔTm (thermal stability; DSF; 10 µM): -0.4 °C

COc1ccc2c(c1)O[C@@H](c1ccc(OC)c(OC)c1)C[C@H]2NC(=O)C1(c2ccc3c(c2)OC(F)(F)O3)CC1
remaining binding (cell-free assay; competition with immobilised ligand; 1 µM): 95%

CCN(CC)CCNC(=O)c1c(C)[nH]c(/C=C2\C(=O)Nc3ccc(F)cc32)c1C
inhibition (enzyme activity; inhibitor; 10 µM): 9%
